From ChEMBL document CHEMBL1138325, “Design, synthesis, in vitro, and in vivo characterization of phenylpiperazines and pyridinylpiperazines as potent and selective antagonists of the melanocortin-4 receptor” (J Med Chem, 2007)
One block for each molecule: values may come before it.

Legend:
Melanocortin receptor 4 [1] = target: T1, Melanocortin receptor 4 (Homo sapiens, UniProt P32245); experiment: Displacement of [125I]NDPMSH from human MC4R expressed in HEK293 cells; assay type: cell-based
[2] = AUC in CD1 mouse at 10 mg/kg, po; assay type: ADME, organism-based; design: dose 10 mg/kg, route oral; conditions: plasma
Method in brief: (§1)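 CD-1 mice, three animals, dosed i.v. at 5 mg/kg and by oral gavage at 10 mg/kg. Plasma CL, Vd, t1/2, Cmax, Tmax, oral AUC and F% were derived. Brain concentrations and brain/plasma ratios at 1 and 4 h were taken from the i.v. dosing.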

[3] = target: T2, Melanocyte-stimulating hormone receptor (Homo sapiens, UniProt Q01726); experiment: Displacement of [125I]NDPMSH from human MC1R expressed in HEK293 cells at 10 uM; assay type: cell-based
Target sequence in this assay (Q01726 whole entry, looked up): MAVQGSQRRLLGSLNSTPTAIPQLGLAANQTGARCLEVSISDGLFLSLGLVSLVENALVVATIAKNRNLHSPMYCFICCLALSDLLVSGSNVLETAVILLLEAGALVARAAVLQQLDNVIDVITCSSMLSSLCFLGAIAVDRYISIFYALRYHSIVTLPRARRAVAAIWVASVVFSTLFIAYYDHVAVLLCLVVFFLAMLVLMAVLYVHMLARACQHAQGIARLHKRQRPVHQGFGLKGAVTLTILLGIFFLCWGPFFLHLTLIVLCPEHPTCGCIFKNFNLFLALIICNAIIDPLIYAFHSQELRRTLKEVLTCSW

[4] = Apparent permeability from apical to basolateral side of Caco-2 cells; assay type: ADME, cell-based; conditions: human
Method in brief: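 Caco-2 monolayer permeability, with Papp measured in the apical-to-basolateral direction.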

Melanocortin receptor 4 [5] = target: T1, Melanocortin receptor 4; experiment: Antagonist activity at human MC4R expressed in HEK293 cells assessed as inhibition of alpha-MSH-stimulated cAMP production; assay type: functional, cell-based
[6] = Ratio of drug level in brain to plasma in CD1 mouse at 5 mg/kg, iv after 4 hrs; assay type: ADME, organism-based; design: dose 5 mg/kg, route intravenous; conditions: brain and plasma, read-out: BPR
[7] = Cmax in CD1 mouse at 10 mg/kg, po after 6 hrs; assay type: ADME, organism-based; design: dose 10 mg/kg, route oral; conditions: in vivo; method in brief: as §1
[8] = target: Growth hormone secretagogue receptor type 1 (Homo sapiens, UniProt Q92847); experiment: Agonist activity at GHSR; assay type: functional
[9] = Drug level in CD1 mouse brain at 5 mg/kg, iv after 1 hr; assay type: ADME, organism-based; design: dose 5 mg/kg, route intravenous; conditions: read-out: Drug uptake; method in brief: as §1
[10] = Tmax in CD1 mouse at 10 mg/kg, po; assay type: ADME, organism-based; design: dose 10 mg/kg, route oral; conditions: in vivo
Method in brief: (§2)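 CD-1 mice, three animals per route; single i.v. dose at 5 mg/kg and oral gavage at 10 mg/kg. Plasma PK parameters derived; brain concentrations and brain/plasma ratios taken from the i.v. dosing at 1 and 4 h.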

[11] = Half life in CD1 mouse at 5 mg/kg, iv; assay type: ADME, organism-based; design: dose 5 mg/kg, route intravenous; conditions: in vivo; method in brief: as §1
[12] = Bioavailability in CD1 mouse at 10 mg/kg, po; assay type: ADME, organism-based; conditions: in vivo; method in brief: as §1
[13] = Ratio of drug level in brain to plasma in CD1 mouse at 5 mg/kg, iv after 1 hr; assay type: ADME, organism-based; design: dose 5 mg/kg, route intravenous; conditions: brain and plasma, read-out: BPR
[14] = Drug level in CD1 mouse brain at 5 mg/kg, iv after 4 hrs; assay type: ADME, organism-based; design: dose 5 mg/kg, route intravenous; conditions: read-out: Drug uptake; method in brief: as §1
[15] = Volume of distribution in CD1 mouse at 5 mg/kg, iv; assay type: ADME, organism-based; design: dose 5 mg/kg, route intravenous; conditions: in vivo; method in brief: as §2
[16] = Clearance in CD1 mouse at 5 mg/kg, iv; assay type: ADME, organism-based; design: dose 5 mg/kg, route intravenous; conditions: in vivo; method in brief: as §1
[17] = Distribution coefficient, log D by shake flask method; assay type: physicochemical; conditions: octanol/water
Method in brief: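 LogD measured by the shake-flask method; described elsewhere in the paper as lipophilicity at pH 7.4.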

[18] = Volume of distribution in Sprague-Dawley rat at 5 mg/kg, iv and 10 mg/kg, po; assay type: ADME, organism-based; conditions: in vivo
Method in brief: (§3)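 Sprague–Dawley rats, three animals per route; i.v. dose 5 mg/kg and oral 10 mg/kg. Brain concentrations and brain/plasma ratios taken from the oral dosing at 1 and 4 h post-dose.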

[19] = Cmax in Sprague-Dawley rat at 10 mg/kg, po; assay type: ADME, organism-based; design: dose 10 mg/kg, route oral; conditions: in vivo
[20] = Half life in Sprague-Dawley rat at 5 mg/kg, iv and 10 mg/kg, po; assay type: ADME, organism-based; conditions: in vivo
[21] = Tmax in Sprague-Dawley rat at 5 mg/kg, iv and 10 mg/kg, po; assay type: ADME, organism-based; conditions: in vivo; method in brief: as §3
Melanocortin receptor 5 = Melanocortin receptor 5 (Homo sapiens, UniProt P33032); experiment: Displacement of [125I]NDPMSH from human MC5R expressed in HEK293 cells; assay type: cell-based
[22] = Oral bioavailability in Sprague-Dawley rat at 10 mg/kg, po; assay type: ADME, organism-based; conditions: in vivo; method in brief: as §3
[23] = Drug level in Sprague-Dawley rat brain at 10 mg/kg, po after 1 hr; assay type: ADME, organism-based; design: dose 10 mg/kg, route oral; conditions: read-out: Drug uptake
[24] = Clearance in Sprague-Dawley rat at 5 mg/kg, iv and 10 mg/kg, po; assay type: ADME, organism-based; conditions: in vivo
[25] = Ratio of drug level in brain to plasma in Sprague-Dawley rat at 10 mg/kg, po after 4 hrs; assay type: ADME, organism-based; design: dose 10 mg/kg, route oral; conditions: brain and plasma, read-out: BPR; method in brief: as §3
[26] = Ratio of drug level in brain to plasma in Sprague-Dawley rat at 10 mg/kg, po after 1 hr; assay type: ADME, organism-based; design: dose 10 mg/kg, route oral; conditions: brain and plasma, read-out: BPR; method in brief: as §3
[27] = AUC in Sprague-Dawley rat at 10 mg/kg, po; assay type: ADME, organism-based; design: dose 10 mg/kg, route oral; conditions: plasma
Melanocortin receptor 3 = Melanocortin receptor 3 (Homo sapiens, UniProt P41968); experiment: Displacement of [125I]NDPMSH from human MC3R expressed in HEK293 cells; assay type: cell-based
[28] = Drug level in Sprague-Dawley rat brain at 10 mg/kg, po after 4 hrs; assay type: ADME, organism-based; design: dose 10 mg/kg, route oral; conditions: read-out: Drug uptake
[29] = Half life in Sprague-Dawley rat at 2.5 mg/kg, iv and 10 mg/kg, po; assay type: ADME, organism-based; conditions: in vivo
Method in brief: (§4)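 Sprague–Dawley rats, three animals, dosed i.v. at 2.5 mg/kg and orally at 10 mg/kg. CL and t1/2 were derived from the plasma profile.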

[30] = target: T2, Melanocyte-stimulating hormone receptor; experiment: Displacement of [125I]NDPMSH from human MC1R expressed in HEK293 cells; assay type: cell-based
Target sequence in this assay (Q01726 whole entry): as the sequence (Q01726 whole entry, looked up) above

[31] = Tmax in Sprague-Dawley rat at 2.5 mg/kg, iv and 10 mg/kg, po; assay type: ADME, organism-based; conditions: in vivo
Method in brief: (§5)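 Sprague–Dawley rats, three animals per route; i.v. given at 2.5 mg/kg and oral at 10 mg/kg; plasma PK parameters calculated from these dosings.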

[32] = Volume of distribution in Sprague-Dawley rat at 2.5 mg/kg, iv and 10 mg/kg, po; assay type: ADME, organism-based; conditions: in vivo; method in brief: as §5
[33] = Clearance in Sprague-Dawley rat at 2.5 mg/kg, iv and 10 mg/kg, po; assay type: ADME, organism-based; conditions: in vivo; method in brief: as §4

T1 sequence (P32245 whole entry): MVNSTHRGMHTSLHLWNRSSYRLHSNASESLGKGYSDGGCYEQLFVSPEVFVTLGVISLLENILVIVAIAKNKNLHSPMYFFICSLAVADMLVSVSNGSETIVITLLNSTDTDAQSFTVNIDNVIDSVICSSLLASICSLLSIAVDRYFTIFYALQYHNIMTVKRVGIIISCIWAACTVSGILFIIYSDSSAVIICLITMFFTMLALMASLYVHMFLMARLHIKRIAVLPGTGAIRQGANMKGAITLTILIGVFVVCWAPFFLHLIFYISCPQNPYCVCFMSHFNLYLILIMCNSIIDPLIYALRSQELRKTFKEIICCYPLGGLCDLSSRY
Melanocortin receptor 5, sequence (P33032 whole entry): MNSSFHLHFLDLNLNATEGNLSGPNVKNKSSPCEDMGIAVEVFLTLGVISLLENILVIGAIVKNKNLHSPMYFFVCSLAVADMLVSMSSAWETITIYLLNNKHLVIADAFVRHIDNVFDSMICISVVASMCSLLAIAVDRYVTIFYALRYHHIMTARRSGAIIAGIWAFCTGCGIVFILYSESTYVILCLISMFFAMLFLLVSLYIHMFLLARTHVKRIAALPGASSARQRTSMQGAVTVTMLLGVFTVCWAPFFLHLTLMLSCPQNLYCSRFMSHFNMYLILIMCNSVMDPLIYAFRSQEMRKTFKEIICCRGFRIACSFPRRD
Melanocortin receptor 3, sequence (P41968 whole entry): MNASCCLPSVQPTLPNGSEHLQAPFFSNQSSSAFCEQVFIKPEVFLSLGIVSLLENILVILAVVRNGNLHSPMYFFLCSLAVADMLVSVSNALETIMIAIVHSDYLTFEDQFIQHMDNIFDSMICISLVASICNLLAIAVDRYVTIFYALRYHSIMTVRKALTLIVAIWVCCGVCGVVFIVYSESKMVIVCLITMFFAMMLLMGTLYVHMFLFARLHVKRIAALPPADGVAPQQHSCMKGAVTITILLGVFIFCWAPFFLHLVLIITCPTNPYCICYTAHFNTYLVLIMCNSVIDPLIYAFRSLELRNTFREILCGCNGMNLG
Growth hormone secretagogue receptor type 1, sequence (Q92847 whole entry): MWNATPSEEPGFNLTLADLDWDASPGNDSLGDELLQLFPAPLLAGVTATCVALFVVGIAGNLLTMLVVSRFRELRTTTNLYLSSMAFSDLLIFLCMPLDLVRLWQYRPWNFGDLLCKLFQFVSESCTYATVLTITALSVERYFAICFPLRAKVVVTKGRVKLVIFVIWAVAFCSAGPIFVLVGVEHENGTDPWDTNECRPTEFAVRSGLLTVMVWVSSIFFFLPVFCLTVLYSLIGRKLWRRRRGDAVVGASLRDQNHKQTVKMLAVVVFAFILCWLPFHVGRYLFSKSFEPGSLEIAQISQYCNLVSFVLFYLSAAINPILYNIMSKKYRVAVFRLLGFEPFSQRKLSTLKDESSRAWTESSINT

Ki (Melanocortin receptor 4 [1]): 0.039 µM
SMILES: CC(C)C[C@H](NC(=O)CN)c1cccnc1N1CCN(C(=O)[C@H](C)Cc2ccc(Cl)cc2Cl)CC1

AUC [2]: 0.687 µg·h/mL | Activity [3]: 18%
SMILES: CC(C)C[C@H](NC(=O)CN)c1cc(C(F)(F)F)ccc1N1CCN(C(=O)CCc2ccc(Cl)cc2Cl)CC1

AUC [2]: 1.76 µg·h/mL | Papp A→B [4]: 18 nm/s | IC50 (Melanocortin receptor 4 [5]): 0.57 µM
SMILES: Cc1ccc(N2CCN(C(=O)[C@H](C)Cc3ccc(Cl)cc3)CC2)c([C@@H](N)CC(C)C)c1

Kp at 4 h [6]: 0.23 | Cmax [7]: 0.552 µg/mL | Intrinsic activity [8]: 107% | Papp A→B [4]: 20 nm/s
SMILES: CC(C)C[C@H](NCCN)c1cccc(F)c1N1CCN(C(=O)[C@@H](Cc2ccc(Cl)cc2Cl)N2CCCC2=O)CC1

Ki (Melanocortin receptor 4 [1]): 0.26 µM
SMILES: CC(C)C[C@@H](N)c1cccnc1N1CCN(C(=O)CCc2ccc(Cl)cc2Cl)CC1

concentration at 1 h [9]: 35 ng/g | Kp at 4 h [6]: 0.15 | Cmax [7]: 0.288 µg/mL | Ki (Melanocortin receptor 4 [1]): 0.006 µM | Tmax [10]: 0.5 h | AUC [2]: 0.551 µg·h/mL | half-life [11]: 5.2 h | bioavailability [12]: 12.6% | Kp at 1 h [13]: 0.07 | concentration at 4 h [14]: 14 ng/g | Vd [15]: 16.8 L/kg | clearance [16]: 2.24 L/h/kg
SMILES: CC(C)C[C@@H](NC(=O)CN)c1cccnc1N1CCN(C(=O)[C@H](C)Cc2ccc(Cl)cc2Cl)CC1

AUC [2]: 0.249 µg·h/mL | logD [17]: 4.5
SMILES: COc1cc(Cl)ccc1CC(C)C(=O)N1CCN(c2ccc(C(F)(F)F)cc2[C@@H](N)CC(C)C)CC1 (stereo not given in full)

Vd [18]: 4.1 L/kg | Cmax [19]: 0.196 µg/mL | Ki (Melanocortin receptor 4 [1]): 0.0037 µM | half-life [20]: 3.1 h | Tmax [21]: 5.3 h | Ki (Melanocortin receptor 5): 0.71 µM | Activity [3]: 34% | bioavailability [22]: 19% | concentration at 1 h [23]: 12 ng/g | clearance [24]: 0.9 L/h/kg | Kp at 4 h [25]: 0.3 | Kp at 1 h [26]: 0.2 | AUC [27]: 2.36 µg·h/mL | Ki (Melanocortin receptor 3): 2.8 µM | logD [17]: 2.4 | IC50 (Melanocortin receptor 4 [5]): 0.16 µM | concentration at 4 h [28]: 36 ng/g
SMILES: Cc1ccc(N2CCN(C(=O)[C@H](C)Cc3ccc(Cl)cc3)CC2)c([C@H](CC(C)C)NC(=O)CCN(C)C)c1

Cmax [19]: 0.06 µg/mL | Ki (Melanocortin receptor 4 [1]): 0.0025 µM | Ki (Melanocortin receptor 5): 1.2 µM | half-life [29]: 3.3 h | Ki [30]: 6.4 µM | bioavailability [22]: 19.6% | concentration at 1 h [23]: 15 ng/g | Tmax [31]: 2 h | Kp at 4 h [25]: 0.2 | Kp at 1 h [26]: 0.2 | AUC [27]: 0.517 µg·h/mL | Ki (Melanocortin receptor 3): 3.3 µM | Vd [32]: 18.6 L/kg | clearance [33]: 3.89 L/h/kg | logD [17]: 3.3 | IC50 (Melanocortin receptor 4 [5]): 0.049 µM | concentration at 4 h [28]: 29 ng/g
SMILES: Cc1ccc([C@@H](CC(C)C)NC(=O)CCN(C)C)c(N2CCN(C(=O)[C@H](C)Cc3ccc(Cl)cc3Cl)CC2)n1

Vd [18]: 8.8 L/kg | Cmax [19]: 0.04 µg/mL | half-life [20]: 2.6 h | Tmax [21]: 4 h | bioavailability [22]: 8.7% | concentration at 1 h [23]: 1.5 ng/g | clearance [24]: 2.32 L/h/kg | Kp at 4 h [25]: 0.3 | Kp at 1 h [26]: 0.2 | AUC [27]: 0.393 µg·h/mL | logD [17]: 3.9 | concentration at 4 h [28]: 15 ng/g
SMILES: Cc1ccc(N2CCN(C(=O)[C@@H](Cc3ccc(Cl)cc3Cl)N3CCCC3=O)CC2)c([C@H](CC(C)C)NC(=O)CCN(C)C)c1

Ki (Melanocortin receptor 4 [1]): 0.044 µM
SMILES: Cc1ccc([C@H](N)CC(C)C)c(N2CCN(C(=O)[C@H](C)Cc3ccc(Cl)cc3Cl)CC2)n1

Ki (Melanocortin receptor 4 [1]): 0.036 µM
SMILES: CC(C)C[C@@H](N)c1cccnc1N1CCN(C(=O)C(C)Cc2ccc(Cl)cc2Cl)CC1 (stereo not given in full)

Ki (Melanocortin receptor 4 [1]): 0.075 µM
SMILES: CC(C)C[C@H](N)c1cc(C(F)(F)F)ccc1N1CCN(C(=O)CCc2ccc(Cl)cc2Cl)CC1

Ki (Melanocortin receptor 4 [1]): 0.89 µM
SMILES: CC(C)C[C@H](N)c1cccnc1N1CCN(C(=O)CCc2ccc(Cl)cc2Cl)CC1
